Measurements from publication PMC11410293 (Journal of hepatology, 2022).

Key:
HuCCT-1 reporter cells = assay: luminescent reporter of TEAD-dependent transcription; type: cell-based
PDX283 tumors [1] = assay: pharmacodynamics in PDX283 tumors; type: in vivo, NOD/SCID mice; conditions: CA3-treated mice, qRT-PCR
PDX283 tumors [2] = assay: PDX283 xenograft tumor growth; type: in vivo, NOD/SCID mice; conditions: 1 mg/kg/mouse intraperitoneal 3 times per week for 3 weeks
In short: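 Female NOD/SCID mice aged 6–8 weeks carried flank implants of the human CCA tumor. Dosing began once tumors were palpable (>25 mm³). Tumor growth was followed.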

cells from PDX283 = assay: viability of cells isolated from PDX283 tumor, in vitro; type: cell-based, human; conditions: concentrations up to 16 μM
[3] = tested on: CCA patient-derived xenografts; conditions: cited from earlier work

Verteporfin
global TEAD-dependent transcription (HuCCT-1 reporter cells): decreased

O=S(=O)(c1ccc2c(c1)C(=NO)c1cc(S(=O)(=O)N3CCCCC3)ccc1-2)N1CCCCC1 [CA3]
YAP target gene expression in tumors (PDX283 tumors [1]): Inhibition | growth of PDX283 tumors (PDX283 tumors [2]): significantly decreased

CCN1C(=O)N(c2c(F)c(OC)cc(OC)c2F)Cc2cnc3[nH]c(CN4CCOCC4)cc3c21 [pemigatinib]
sensitivity of PDX283 cells (cells from PDX283): resistance

Cc1nc(Nc2ncc(C(=O)Nc3c(C)cccc3Cl)s2)cc(N2CCN(CCO)CC2)n1 [dasatinib]
in vivo growth of CCA patient-derived xenografts [3]: inhibited
